The source of these data is ChEMBL document CHEMBL4814044, “Design and synthesis, biological evaluation of bis-(1,2,3- and 1,2,4)-triazole derivatives as potential antimicrobial and antifungal agents” (2021).

Assay type in all cases: functional
One assay deals with Staphylococcus aureus. Put plainly: Antibacterial activity against Staphylococcus aureus MTCC 96 assessed as bacterial growth inhibition by microdilution method. The method, boiled down:
(§1)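 Broth microdilution against Gram-positive and Gram-negative strains. The endpoint is the minimal inhibitory concentration, in µg/ml.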

Another assay relates to Bacillus subtilis. Description: Antibacterial activity against Bacillus subtilis MTCC 441 assessed as bacterial growth inhibition by microdilution method. The method, boiled down: as §1
The test system of another assay is Pseudomonas aeruginosa. Description: Antibacterial activity against Pseudomonas aeruginosa MTCC 424 assessed as bacterial growth inhibition by microdilution method. The method, boiled down: as §1
On the technique in general: In broth dilution the organism is exposed to a series of concentrations in liquid medium.

Another assay deals with Escherichia coli. Put plainly: Antibacterial activity against Escherichia coli MTCC 443 assessed as bacterial growth inhibition by microdilution method. The method, boiled down:
as §1

Assay [1] relates to Aspergillus niger. Description: Antifungal activity against Aspergillus niger MTCC 404 assessed as zone of inhibition at 16 uM incubated for 2 days by cross streak plate method. The settings on record: MTCC 404, 48 h, time 2 day, read-out: IZ. The method, boiled down:
(§2)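 Fungal strain (A. niger MTCC 404 or S. cerevisiae MTCC 1344) was incubated with the compound for 2 days at 37 °C. Growth inhibition was then assessed by the cross streak plate method.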

In assay [2] the test system is Aspergillus niger. Put plainly: Antifungal activity against Aspergillus niger MTCC 404 assessed as zone of inhibition at 24 uM incubated for 2 days by cross streak plate method. The settings on record: MTCC 404, 48 h, time 2 day, read-out: IZ. The method, boiled down:
as §2

For assay [3], the system named is Aspergillus niger. Put plainly: Antifungal activity against Aspergillus niger MTCC 404 assessed as zone of inhibition at 32.1 uM incubated for 2 days by cross streak plate method. Conditions: MTCC 404, 48 h, time 2 day, read-out: IZ. The method, boiled down: as §2
Assay [4] deals with Saccharomyces cerevisiae. Put plainly: Antifungal activity against Saccharomyces cerevisiae MTCC 1344 assessed as zone of inhibition at 16 uM incubated for 2 days by cross streak plate method. The settings on record: MTCC 1344, 48 h, time 2 day, read-out: IZ. The method, boiled down: as §2
Assay [5] has as its system Saccharomyces cerevisiae. Put plainly: Antifungal activity against Saccharomyces cerevisiae MTCC 1344 assessed as zone of inhibition at 24 uM incubated for 2 days by cross streak plate method. The settings on record: MTCC 1344, 48 h, time 2 day, read-out: IZ. The method, boiled down:
as §2

Assay [6] relates to Saccharomyces cerevisiae. Put plainly: Antifungal activity against Saccharomyces cerevisiae MTCC 1344 assessed as zone of inhibition at 32.1 uM incubated for 2 days by cross streak plate method. The settings on record: MTCC 1344, 48 h, time 2 day, read-out: IZ. The method, boiled down:
(§3)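 S. cerevisiae MTCC 1344 cultures were incubated for 2 days at 37 °C and then tested by the cross streak plate method.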

Assay [7] is described as follows: Antioxidant activity assessed as DPPH radical scavenging activity.
Assay [8] has as its system Aspergillus niger. Description: Antifungal activity against Aspergillus niger MTCC 404 assessed as zone of inhibition at 36 uM incubated for 2 days by cross streak plate method. Conditions: MTCC 404, 48 h, time 2 day, read-out: IZ. In short, it runs like this:
as §2

For assay [9], the system named is Aspergillus niger. Put plainly: Antifungal activity against Aspergillus niger MTCC 404 assessed as zone of inhibition at 48 uM incubated for 2 days by cross streak plate method. Conditions: MTCC 404, 48 h, time 2 day, read-out: IZ. In short, it runs like this: as §2
The subject of assay [10] is Saccharomyces cerevisiae. Description: Antifungal activity against Saccharomyces cerevisiae MTCC 1344 assessed as zone of inhibition at 36 uM incubated for 2 days by cross streak plate method. Conditions: MTCC 1344, 48 h, time 2 day, read-out: IZ. In short, it runs like this:
as §3

The subject of assay [11] is Saccharomyces cerevisiae. Put plainly: Antifungal activity against Saccharomyces cerevisiae MTCC 1344 assessed as zone of inhibition at 48 uM incubated for 2 days by cross streak plate method. Conditions: MTCC 1344, 48 h, time 2 day, read-out: IZ. The method, boiled down:
as §3

Assay [12] concerns Aspergillus niger. Put plainly: Antifungal activity against Aspergillus niger MTCC 404 assessed as zone of inhibition at 15.6 uM incubated for 2 days by cross streak plate method. The settings on record: MTCC 404, 48 h, time 2 day, read-out: IZ. The method, boiled down:
as §2

Assay [13] deals with Aspergillus niger. Put plainly: Antifungal activity against Aspergillus niger MTCC 404 assessed as zone of inhibition at 23.4 uM incubated for 2 days by cross streak plate method. The settings on record: MTCC 404, 48 h, time 2 day, read-out: IZ. In short, it runs like this: as §2
Assay [14] relates to Aspergillus niger. Description: Antifungal activity against Aspergillus niger MTCC 404 assessed as zone of inhibition at 31.2 uM incubated for 2 days by cross streak plate method. The settings on record: MTCC 404, 48 h, time 2 day, read-out: IZ. The method, boiled down:
as §2

Assay [15] relates to Saccharomyces cerevisiae. Description: Antifungal activity against Saccharomyces cerevisiae MTCC 1344 assessed as zone of inhibition at 15.6 uM incubated for 2 days by cross streak plate method. The settings on record: MTCC 1344, 48 h, time 2 day, read-out: IZ. The method, boiled down: as §2
The test system of assay [16] is Saccharomyces cerevisiae. Description: Antifungal activity against Saccharomyces cerevisiae MTCC 1344 assessed as zone of inhibition at 23.4 uM incubated for 2 days by cross streak plate method. Conditions: MTCC 1344, 48 h, time 2 day, read-out: IZ. The method, boiled down:
as §2

For assay [17], the system named is Saccharomyces cerevisiae. Put plainly: Antifungal activity against Saccharomyces cerevisiae MTCC 1344 assessed as zone of inhibition at 31.2 uM incubated for 2 days by cross streak plate method. Conditions: MTCC 1344, 48 h, time 2 day, read-out: IZ. In short, it runs like this: as §2

The source made the active and inactive calls. The calls are words filed in the database; no cut-off is given here.

Take `O=C(CSc1nnc(-c2ccccc2OCc2cn(-c3ccccc3)nn2)n1-c1ccccc1)c1ccc(Br)cc1`: the MIC – broadly, the lowest concentration found to suppress growth – in the assay on Staphylococcus aureus is 7.9 µg/mL; in the assay on Bacillus subtilis, 4.1 µg/mL; in the assay with Pseudomonas aeruginosa, 7.5 µg/mL; with Escherichia coli it was 10 µg/mL. Also, the zone of inhibition at 16 µM came out at 1.5 mm in the assay with Aspergillus niger [1] and 2 mm with Saccharomyces cerevisiae [4]. Moreover, the zone of inhibition at 24 µM with Aspergillus niger [2] and in the assay with Saccharomyces cerevisiae [5] was 2 mm in each case. Further, the zone of inhibition at 32.1 µM in the assay on Aspergillus niger [3] and in the assay with Saccharomyces cerevisiae [6] was 3 mm throughout. The outcome in assay [7] was inactive.

Regarding `Clc1ccc(COC(Cn2ccnc2)c2ccc(Cl)cc2Cl)c(Cl)c1` (stereo not drawn) [MICONAZOLE], the zone of inhibition at 24 µM with Aspergillus niger [2] and in the assay on Saccharomyces cerevisiae [5] was 8 mm each time. In addition, the zone of inhibition at 36 µM in the assay on Aspergillus niger [8] is 10 mm; in the assay on Saccharomyces cerevisiae [10], 9 mm. The zone of inhibition at 48 µM with Aspergillus niger [9] and with Saccharomyces cerevisiae [11] was 12 mm throughout.

`O=C(CSc1nnc(-c2ccccc2OCc2cn(-c3ccccc3)nn2)n1Cc1ccccc1)c1ccc(Br)cc1`: the MIC turned out to be 3.9 µg/mL in the assay with Staphylococcus aureus, 4.2 µg/mL with Bacillus subtilis, 8.8 µg/mL in the assay with Pseudomonas aeruginosa and 4.5 µg/mL in the assay with Escherichia coli. For the same molecule, the zone of inhibition at 15.6 µM with Aspergillus niger [12] was 5 mm; with Saccharomyces cerevisiae [15] it was 6 mm. For the same molecule, the zone of inhibition at 23.4 µM was found to be 7.4 mm in the assay on Aspergillus niger [13] and 6.5 mm in the assay on Saccharomyces cerevisiae [16]. For the same molecule, the values for the zone of inhibition at 31.2 µM in the assay with Aspergillus niger [14] and with Saccharomyces cerevisiae [17] were 7.6 mm and 7 mm, respectively. For the same molecule, in [7], the outcome was inactive.
